According to ChEMBL document CHEMBL3217512, “Indole/triazole conjugates are selective inhibitors and inducers of bacterial biofilms” (Medchemcomm, 2013):

Columns and labels:
[1] = test system: Escherichia coli; test: Inhibition of biofilm formation in Escherichia coli K-12 ER2718 after 24 hrs by crystal violet staining-based assay; format: functional, organism-based; conditions: K-12 ER2718, 24 h
Outline: (§1)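 Compounds active in the 150 μM screen were taken into dose-response studies under static conditions with a crystal violet read-out. IC50 is the concentration that inhibits 50% of biofilm growth relative to an untreated control.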

[2] = test system: Staphylococcus aureus; test: Inhibition of biofilm formation in Staphylococcus aureus 29213 after 24 hrs by crystal violet staining-based assay; format: functional, organism-based; conditions: Staphylococcus aureus, 29213, 24 h; outline: as §1
[3] = test system: Staphylococcus aureus; test: Inhibition of biofilm formation in methicillin-resistant Staphylococcus aureus BAA 44 after 24 hrs by crystal violet staining-based assay; format: functional, organism-based; conditions: BAA 44, 24 h
Outline: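 Static biofilm development in MRSA, read out by crystal violet staining against an untreated control. Initial screen at 150 μM. Inhibitors then went to dose-response, with IC50 taken as the concentration giving 50% inhibition of biofilm growth. Induction was judged at 50 μM: under 50% induction counted as "inducer", over 50% as "strong inducer".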

[4] = test system: Escherichia coli; test: Antimicrobial activity against Escherichia coli K-12 ER2718 assessed as effect on planktonic growth at IC50 after 2 to 24 hrs; format: organism-based
[5] = test system: Staphylococcus aureus; test: Antimicrobial activity against methicillin-resistant Staphylococcus aureus BAA 44 assessed as effect on planktonic growth at IC50 after 2 to 24 hrs; format: organism-based; conditions: in vivo
[6] = test system: Escherichia coli; test: Antimicrobial activity against Escherichia coli K-12 ER2718 assessed as effect on planktonic growth at PC25 after 2 to 24 hrs by colony count method; format: organism-based
[7] = test system: Escherichia coli; test: Antimicrobial activity against Escherichia coli K-12 ER2718 assessed as effect on planktonic growth at PC25 in presence of N-(2-(4-(((3aR,8aR)-1,2,3,3a,8,8a-hexahydropyrrolo[2,3-b]indol-3a-yl)methyl)-1H-1,2,3-triazol-1-yl)ethyl)-4-hexylbenzamide; format: organism-based
[8] = test system: Escherichia coli; test: Induction of biofilm formation in Escherichia coli K-12 ER2718 assessed as concentration required for 50% promotion of biofilm formation after 24 hrs by crystal violet staining-based assay; format: functional
Outline: (§2)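 For strong inducers of E. coli biofilm, dose-response curves were run in the static crystal violet assay. PC25, PC50 and PC75 are the concentrations promoting biofilm formation by 25%, 50% and 75%.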

[9] = test system: Escherichia coli; test: Induction of biofilm formation in Escherichia coli K-12 ER2718 assessed as concentration required for 75% promotion of biofilm formation after 24 hrs by crystal violet staining-based assay; format: functional; outline: as §2
[10] = test system: Escherichia coli; test: Antimicrobial activity against Escherichia coli K-12 ER2718 assessed as effect on planktonic growth at PC50 in presence of N-(2-(4-(((3aR,8aR)-1,2,3,3a,8,8a-hexahydropyrrolo[2,3-b]indol-3a-yl)methyl)-1H-1,2,3-triazol-1-yl)ethyl)-4-hexylbenzamide; format: organism-based; conditions: in vivo
[11] = test system: Acinetobacter baumannii; test: Inhibition of biofilm formation in Acinetobacter baumannii 19606 at 150 uM after 24 hrs by crystal violet staining-based assay relative to control; format: functional; conditions: ATCC 19606 = CIP 70.34 = JCM 6841, 24 h
[12] = test system: Escherichia coli; test: Antimicrobial activity against Escherichia coli K-12 ER2718 assessed as effect on planktonic growth at PC75 after 2 to 24 hrs by colony count method; format: organism-based; conditions: in vivo
[13] = test system: Escherichia coli; test: Reversal of N-(2-(4-(((3aR,8aR)-1,2,3,3a,8,8a-hexahydropyrrolo[2,3-b]indol-3a-yl)methyl)-1H-1,2,3-triazol-1-yl)ethyl)-4-hexylbenzamide-induced biofilm inhibition in Escherichia coli K-12 ER2718 at PC75 relative to control; format: functional; set-up: scale not given: the % may be the effect or the level left
Outline: (§3)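 E. coli static crystal violet biofilm assay. The inducer was added at its PC25, PC50 or PC75 concentration together with the reference inhibitor at a fixed concentration. Reversal was taken as the reduction in the inhibitor's anti-biofilm activity.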

[14] = test system: Escherichia coli; test: Induction of biofilm formation in Escherichia coli K-12 ER2718 at 50 uM after 24 hrs by crystal violet staining-based assay relative to control; format: functional
Outline: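 Static biofilm assay with compounds at 50 μM and crystal violet read-out, relative to an untreated control. Compounds increasing biofilm by less than 50% were called inducers, and by more than 50% strong inducers.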

[15] = test system: Escherichia coli; test: Antimicrobial activity against Escherichia coli K-12 ER2718 assessed as effect on planktonic growth at IC50 after 2 to 24 hrs by colony count method; format: organism-based
[16] = test system: Acinetobacter baumannii; test: Antimicrobial activity against Acinetobacter baumannii 19606 assessed as effect on planktonic growth at IC50 after 2 to 24 hrs by colony count method; set-up: species or system ATCC 19606
[17] = test system: Escherichia coli; test: Reversal of N-(2-(4-(((3aR,8aR)-1,2,3,3a,8,8a-hexahydropyrrolo[2,3-b]indol-3a-yl)methyl)-1H-1,2,3-triazol-1-yl)ethyl)-4-hexylbenzamide-induced biofilm inhibition in Escherichia coli K-12 ER2718; format: functional, organism-based; outline: as §3
[18] = test system: Staphylococcus aureus; test: Antimicrobial activity against Staphylococcus aureus 29213 assessed as effect on planktonic growth at IC50 after 2 to 24 hrs by colony count method; format: organism-based; conditions: in vivo
[19] = test system: Escherichia coli; test: Reversal of N-(2-(4-(((3aR,8aR)-1,2,3,3a,8,8a-hexahydropyrrolo[2,3-b]indol-3a-yl)methyl)-1H-1,2,3-triazol-1-yl)ethyl)-4-hexylbenzamide-induced biofilm inhibition in Escherichia coli K-12 ER2718 at PC25 relative to control; format: functional; set-up: scale not given: the % may be the effect or the level left; outline: as §3
[20] = test system: Escherichia coli; test: Antimicrobial activity against Escherichia coli K-12 ER2718 assessed as effect on planktonic growth at PC25 after 2 to 24 hrs; format: organism-based
[21] = test system: Escherichia coli; test: Reversal of N-(2-(4-(((3aR,8aR)-1,2,3,3a,8,8a-hexahydropyrrolo[2,3-b]indol-3a-yl)methyl)-1H-1,2,3-triazol-1-yl)ethyl)-4-hexylbenzamide-induced biofilm inhibition in Escherichia coli K-12 ER2718 at PC50 relative to control; format: functional; set-up: scale not given: the % may be the effect or the level left; outline: as §3
[22] = test system: Staphylococcus aureus; test: Antimicrobial activity against Staphylococcus aureus 29213 assessed as effect on planktonic growth at IC50 after 2 to 24 hrs; format: organism-based; conditions: in vivo
[23] = test system: Escherichia coli; test: Antimicrobial activity against Escherichia coli K-12 ER2718 assessed as effect on planktonic growth at PC50 after 2 to 24 hrs by colony count method; format: organism-based; conditions: in vivo
[24] = test system: Staphylococcus aureus; test: Antimicrobial activity against methicillin-resistant Staphylococcus aureus BAA 44 assessed as effect on planktonic growth at IC50 after 2 to 24 hrs by colony count method; format: organism-based; conditions: in vivo
[25] = test system: Escherichia coli; test: Antimicrobial activity against Escherichia coli K-12 ER2718 assessed as effect on planktonic growth at PC75 after 2 to 24 hrs; format: organism-based; conditions: in vivo
[26] = test system: Escherichia coli; test: Antimicrobial activity against Escherichia coli K-12 ER2718 assessed as effect on planktonic growth at PC75 in presence of N-(2-(4-(((3aR,8aR)-1,2,3,3a,8,8a-hexahydropyrrolo[2,3-b]indol-3a-yl)methyl)-1H-1,2,3-triazol-1-yl)ethyl)-4-hexylbenzamide; format: organism-based; conditions: in vivo
[27] = test system: Escherichia coli; test: Antimicrobial activity against Escherichia coli K-12 ER2718 assessed as effect on planktonic growth at PC50 after 2 to 24 hrs; format: organism-based
[28] = test system: Escherichia coli; test: Antimicrobial activity against Escherichia coli K-12 ER2718 assessed as effect on planktonic growth at 50 uM after 2 to 24 hrs; format: organism-based
Outline: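 Growth curve analysis of planktonic bacteria with each biofilm inducer at 50 μM, used to assess toxicity.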

[29] = test system: Escherichia coli; test: Induction of biofilm formation in Escherichia coli K-12 ER2718 assessed as concentration required for 25% promotion of biofilm formation after 24 hrs by crystal violet staining-based assay; format: functional; outline: as §2
[30] = test system: Acinetobacter baumannii; test: Antimicrobial activity against Acinetobacter baumannii 19606 assessed as effect on planktonic growth at IC50 after 2 to 24 hrs; set-up: species or system ATCC 19606

For `CCCCCCc1ccc(C(=O)NCCn2cc(C[C@@]34CCN[C@@H]3Nc3ccccc34)nn2)cc1`, the IC50 [1] was 100 µM, the IC50 [2] was 12.5 µM and the IC50 [3] was 3.4 µM.

`CCCCCCc1ccc(C(=O)NCCn2cc(Cc3c[nH]c4ccccc34)nn2)cc1` was tested, and the Activity [4] was “Non-toxic”, the Activity [5] was “Non-toxic” and the Activity [6] was “Non-toxic”. For the same compound, the Activity [7] was “Non-toxic”, the Activity [8] was 82.6 µM and the Activity [9] was 160.7 µM. For the same compound, the Activity [10] was “Non-toxic”, the inhibition at 150 µM [11] was 25% and the Activity [12] was “Non-toxic”. For the same compound, the Activity [13] was 87%, the Activity [14] was >50% and the Activity [15] was “Non-toxic”. The Activity [16] was “Non-toxic”, the Activity [17] was “Dose-dependent effect” and the Activity [18] was “Non-toxic”. The Activity [19] was 7.7%, the Activity [20] was “Non-toxic” and the Activity [21] was 47%. The Activity [22] was “Non-toxic”, the Activity [23] was “Non-toxic” and the Activity [24] was “Non-toxic”. The Activity [25] was “Non-toxic”, the Activity [26] was “Non-toxic” and the Activity [27] was “Non-toxic”. The Activity [28] was “Non-toxic”, the IC50 [2] was 174 µM and the IC50 [3] was 313 µM. The Activity [29] was 47.8 µM and the Activity [30] was “Non-toxic”.
